Results from different studies.
Compare with care: the assays were run in different laboratories.
Mode: inhibitor
CDK5 with p25: Cyclin-dependent kinase 5, with p25 (CDK5, Homo sapiens, UniProt Q00535)
CDK5 with p35: Cyclin-dependent kinase 5, with p35 (CDK5, Homo sapiens, UniProt Q00535)
CDK5: Cyclin-dependent kinase 5 (CDK5, Homo sapiens, UniProt Q00535)

| Compound | target | assay | system | conditions | inhibition |
| --- | --- | --- | --- | --- | --- |
| CC[C@H](C)[C@H](NC(=O)[C@H](CCC(N)=O)NC(=O)[C@H](CC(C)C)NC(=O)[C@H](CCSC)NC(=O)[C@H](CCCCN)NC(=O)[C@H](CO)NC(=O)[C@H](CO)NC(=O)[C@H](CCSC)NC(=O)[C@H](CC(C)C)NC(=O)[C@H](CC(N)=O)NC(=O)[C@@H](NC(=O)[C@@H](NC(=O)[C@H](CO)NC(=O)[C@H](CC(C)C)NC(=O)[C@H](CS)NC(=O)[C@H](CCCNC(=N)N)NC(=O)[C@H](CC(=O)O)NC(=O)[C@H](Cc1c[nH]c2ccccc12)NC(=O)[C@H](Cc1ccccc1)NC(=O)[C@H](C)NC(=O)[C@H](CCC(=O)O)NC(=O)[C@@H](N)CCCCN)C(C)C)[C@@H](C)CC)C(=O)N[C@@H](CC(N)=O)C(=O)N[C@@H](C)C(=O)O | CDK5 with p25 | enzyme activity, radiometric |  | 250 µM | 59% |
| COc1cc2ncnc(Nc3ccc(Oc4ccccc4)c(C)c3C)c2cc1OC | CDK5 with p25 | enzyme activity |  | 1 µM | 3% |
| CN(C)C1CCN(CC#Cc2nn(C3CCCC3)c3nc(NCc4ccccc4)ncc23)C1 (stereo not shown) | CDK5 with p25 | enzyme activity, FRET |  | 10 µM | 3% |
| COc1cc2ncnc(Nc3ccc(Oc4ccccc4)cc3C)c2cc1OC | CDK5 with p35 | enzyme activity |  | 1 µM | 7% |
| CN1CC(Oc2cnc(C#N)cc2-c2ccn3nc(NC(=O)C4CC4)cc3c2)C1 | CDK5 with p25 | enzyme activity |  | 1 µM | 4% |
| CNCc1ccc(-c2cc(-c3nc(-c4ccc(S(=O)(=O)C(C)C)cc4)cnc3N)on2)cc1 | CDK5 with p35 | enzyme activity |  | 2 µM | 16% |
| CCN1CCN(Cc2ccc(NC(=O)c3ccc(C)c(Oc4ccnc5[nH]ccc45)c3)cc2C(F)(F)F)CC1 | CDK5 | target engagement in cells, chemoproteomics | Huh-7 | 1 µM | -88.8% |
| Cc1ccc(-n2nc(C(C)(C)C)cc2NC(=O)Nc2ccc(OCCN3CCOCC3)c3ccccc23)cc1 | CDK5 with p25 | enzyme activity |  | 10 µM | 1% |
| CNc1cc(Oc2cc(C(=O)Nc3cc(N4CCN(C)CC4)cc(C(F)(F)F)c3)ccc2C)ncn1 | CDK5 | target engagement in cells, chemoproteomics | Huh-7 | 1 µM | -37.2% |
| COc1cc(-c2cc(-c3ccc(N4CCNCC4)cc3)cnc2C)cc(OC)c1OC | CDK5 | enzyme activity |  | 0.1 µM | 2% |
